Compound activity (PubChem BioAssay)
Compounds with a hit are over-represented: about 2.7% of the library has one in this group of screens.
NTR1 ag: agonists of human NTR1, primary screen, imaging, U2OS cells, beta-arrestin-GFP, high content | 330,000 compounds, 0.17% hits | AID 493036, 2011 | activation, % at 20 µM | NTR1-U2OS beta-arrestin-GFP spot imaging, agonist mode | Neurotensin receptor type 1 (Homo sapiens), P30989;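 active = activation at or above 40% of the spot to cytoplasm intensity ratio, with at least 20 cells analyzed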
MC4R antag cAMP: MC4R antagonists of cAMP signaling, primary screen, cell-based, TR-FRET, antagonist arm of biased-ligand search. Melanocortin receptor 4 (Homo sapiens), P32245. 360,000 compounds, 0.48% hits. MC4R-expressing cells, MTII-stimulated cAMP, LANCE TR-FRET. inhibition, % at 6.5 µM;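 active = inhibition above its plate's cutoff, the mean of tested wells on that plate plus 3 SD, cut at about 29% in these data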
Target sequence (P32245 whole entry, looked up): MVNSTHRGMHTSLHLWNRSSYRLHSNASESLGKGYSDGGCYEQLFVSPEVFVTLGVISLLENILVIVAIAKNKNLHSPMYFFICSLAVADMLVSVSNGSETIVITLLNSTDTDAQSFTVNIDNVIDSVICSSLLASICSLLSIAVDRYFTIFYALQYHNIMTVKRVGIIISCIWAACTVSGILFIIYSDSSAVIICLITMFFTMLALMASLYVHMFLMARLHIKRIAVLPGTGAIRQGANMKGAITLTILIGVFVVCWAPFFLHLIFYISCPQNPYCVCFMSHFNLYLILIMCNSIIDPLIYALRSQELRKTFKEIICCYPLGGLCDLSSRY
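Assay system: U2OS-MC4R stable cell line; Also added: Melanotan II; Technique: Eu-cAMP/anti-cAMP TR-FRET, emission 671 nm; Times: 30-min compound, 1-h challenge, 1-h detection, room temperature.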
Hep lipid drop: inhibitors of hepatocyte lipid droplet formation, primary screen, imaging, high-throughput imaging, BODIPY stain; inhibition, % at 6.5 µM; 240,000 compounds, 0.4% hits; AID 1656, 2009; AML12 mouse hepatocytes, oleate lipid droplets;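 active = lipid droplet intensity inhibited by at least 50%, with more than 500 cells counted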
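System: AML12 hepatocytes (mouse). Probe or stimulus: oleic acid at 100 µM to induce lipid droplet formation. Times: overnight treatment with compound plus oleate. Detection: Image-based BODIPY and DAPI two-channel analysis. Evaluation: percent inhibition of filter-corrected integrated lipid droplet intensity per well.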
PREPL inhibitor: PREPL enzyme inhibitors, primary screen, biochemical, fluorescence polarization | inhibition, % at 5.96 µM | 320,000 compounds, 0.68% hits | recombinant PREPL, fluorescence polarization activity-based probe | AID 2751, 2010; in the data active = inhibition above about 43%
MC4R ag barr: MC4R agonists recruiting beta-arrestin, primary screen, cell-based, luminescence, agonist arm of biased-ligand search. U2OS MC4R beta-arrestin complementation; percent of melanotan II response, DMSO zero. 360,000 compounds, 0.98% hits. activation, % at 8.9 µM. AID 540308, 2011. Melanocortin receptor 4 (Homo sapiens), P32245;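 active = activation above a per-plate cutoff, the mean activation of sample wells on that plate plus 3 SD, cut at about 8% in these data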
m5-HT2A agonist: mouse Htr2a agonists via beta-arrestin recruitment, primary screen, cell-based, luminescence; 360,000 compounds, 0.66% hits; CHO-K1 mHTR2A beta-arrestin complementation; percent of 30 µM serotonin response; activation, % at 7.6 µM;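 active = activation above a run cutoff, the mean activation of all tested compounds plus 3 SD, cut at about 14% in these data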
OPRM1 ag: OPRM1 agonists via beta-arrestin recruitment, confirmation, counter-screen for mouse HTR2A agonist project, cell-based, luminescence, single concentration; shares compounds with m5-HT2A agonist; U2OS OPRM1 beta-arrestin PathHunter; DMSO 0%, DAMGO 9.3 µM 100%; activation, % at 9.3 µM; 2,300 compounds, 5.3% hits; AID 624380, 2012;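 active = mean activation above the mean of DMSO-only wells plus 3 SD, cut at about 0.5% in these data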
Target sequence (P35372 whole entry, looked up): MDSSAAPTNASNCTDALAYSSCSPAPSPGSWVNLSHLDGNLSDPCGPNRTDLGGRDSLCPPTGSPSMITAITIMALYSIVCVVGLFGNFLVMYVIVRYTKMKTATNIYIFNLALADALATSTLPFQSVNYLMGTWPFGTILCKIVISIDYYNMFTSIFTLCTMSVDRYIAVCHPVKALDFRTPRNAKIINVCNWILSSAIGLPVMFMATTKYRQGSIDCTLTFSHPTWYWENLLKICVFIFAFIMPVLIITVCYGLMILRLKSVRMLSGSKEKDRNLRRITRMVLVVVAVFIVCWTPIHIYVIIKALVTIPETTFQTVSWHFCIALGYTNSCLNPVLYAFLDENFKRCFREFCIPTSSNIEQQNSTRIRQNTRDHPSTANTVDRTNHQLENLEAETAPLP
m5-HT2A ag conf: mouse HTR2A agonists, beta-arrestin recruitment, confirmation, cell-based, luminescence, CHO-K1 PathHunter, triplicate; shares compounds with m5-HT2A agonist; 2,300 compounds, 19% hits; DMSO 0%, 30 µM serotonin 100%; activation, % at 7.6 µM;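 active = mean activation across triplicates above the hit threshold derived in the original primary screen, cut at about 15% in these data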
Each line names hits and unclear results; the compound was inactive in the other large screens (follow-up assays come after a bar, where shown).

O=C(N/N=C(\c1ccccc1)c1cccnc1)c1cc(O)ccc1O	none (no result: MC4R antag cAMP, MC4R ag barr, m5-HT2A agonist)
CS(=O)(=O)Nc1cccc(NC(=O)c2cccc3c(-c4ccc(F)c(F)c4)coc23)c1	none (no result: NTR1 ag, Hep lipid drop, PREPL inhibitor)
CCc1ccccc1NC(=O)CN(C)C(=O)c1cc(C2CC2)nc2c1cnn2C(C)C	none (no result: Hep lipid drop)
COC(=O)CNc1c(-c2ccccn2)nc2ccc(Br)cn12	m5-HT2A agonist 19 | OPRM1 ag inactive | m5-HT2A ag conf inactive
N#Cc1ccccc1CSc1nc(N)cc(N)n1	none (no result: PREPL inhibitor)
CCC(=O)N1CCCc2cc(S(=O)(=O)N3CCN(c4ccccn4)CC3)ccc21	none
CC(C)(C)c1nc2c(Br)cc(Br)cc2c(=O)o1	none
COc1ccccc1CN(C(=O)c1cnccn1)C(C(=O)NC1CCCCC1)c1cc(OC)c(OC)c(OC)c1 (stereo unspecified)	none
Cc1ccc(C)c(N2CCN(C(=O)Cn3c(=O)oc4cc(S(=O)(=O)N5CCCC5)ccc43)CC2)c1	m5-HT2A agonist 29.2 | OPRM1 ag inactive | m5-HT2A ag conf inactive
Cc1cccc(NS(=O)(=O)c2cccc(C(=O)NCC(c3ccc(F)cc3)N3CCOCC3)c2)c1 (stereo unspecified)	none (no result: NTR1 ag, Hep lipid drop, PREPL inhibitor)
CC(=O)Nc1nc(C)cs1	m5-HT2A agonist 16 | OPRM1 ag inactive | m5-HT2A ag conf inactive
COc1ccc(C)c2sc(N(CCCN(C)C)C(=O)c3ccc4c(c3)OCCO4)nc12	m5-HT2A agonist 21 (no result: Hep lipid drop) | OPRM1 ag inactive | m5-HT2A ag conf inactive
O=c1c2ccccc2oc2nc(-c3cccs3)n(CCc3ccccc3)c(=O)c12	none (no result: MC4R antag cAMP, MC4R ag barr, m5-HT2A agonist)
C/C(=N\NC(=O)Cn1nnc2ccccc21)c1ccco1	none
CCN(CC)c1nc2cc(C)ccc2cc1/C=C(\C#N)C(N)=O	none
S=C(NCCc1ccccc1)Nc1ccc(Br)cn1	none
CC(=O)Nc1cc(-c2ccccc2N(C)C)cn2c(-c3ccc(S(C)(=O)=O)cc3)cnc12	none (no result: NTR1 ag, Hep lipid drop, PREPL inhibitor)
O=C(Nc1ccccc1Cl)c1ccccc1CC(O)(c1ccccc1)c1ccccc1	m5-HT2A agonist 21 (no result: NTR1 ag, Hep lipid drop, PREPL inhibitor) | OPRM1 ag inactive | m5-HT2A ag conf inactive
CC1(C)Cc2c(cnn2-c2ccccc2)C(NC(=O)CCN2CCCCO2)C1 (stereo unspecified)	none
Nc1ccc(S(=O)(=O)Nc2ccnn2-c2ccccc2)cc1	m5-HT2A agonist 19 | OPRM1 ag inactive | m5-HT2A ag conf inactive
CCN(CC(=O)Nc1ccc(OC)cc1)C(=O)C1CC(=O)N(Cc2ccccc2)C1 (stereo unspecified)	m5-HT2A agonist 16 (no result: NTR1 ag, Hep lipid drop, PREPL inhibitor) | OPRM1 ag inactive | m5-HT2A ag conf inactive
CC1CCN(CC(=O)Nc2ccc(S(=O)(=O)N3CCC(C)CC3)cc2)CC1	none
COc1ccc(/C(N)=N/O)c(OC)c1	none
Cc1cccc2nc(COc3ccc4ccccc4c3Br)cn12	m5-HT2A agonist 32 | OPRM1 ag inactive | m5-HT2A ag conf inactive
COc1ccc2[nH]cc(CCNC(=O)C3CCCCC3)c2c1	m5-HT2A agonist 15 | OPRM1 ag inactive | m5-HT2A ag conf inactive
Oc1ccc2ccccc2c1N=Nc1ccccn1	none
O=C1C2CCc3ccccc3C2N1c1ccccc1 (stereo unspecified)	m5-HT2A agonist 18 (no result: Hep lipid drop) | OPRM1 ag inactive | m5-HT2A ag conf inactive
O=C(O)C1CCCCC1C(=O)NCCc1c[nH]c2ccccc12 (stereo unspecified)	m5-HT2A agonist 38 | OPRM1 ag inactive | m5-HT2A ag conf 15
Cc1csc2c(N3CCN(C(=S)Nc4ccc(F)cc4F)CC3)ncnc12	m5-HT2A agonist 34 | OPRM1 ag inactive | m5-HT2A ag conf inactive
COc1ccc(-c2nc(CS(=O)CC(=O)NCCCN3CCOCC3)c(C)o2)cc1OC (stereo unspecified)	m5-HT2A agonist 17 | OPRM1 ag inactive | m5-HT2A ag conf inactive
O=C(c1ccco1)N1CCN(Cc2ccccc2F)CC1	m5-HT2A agonist 20.4 | OPRM1 ag inactive | m5-HT2A ag conf 75.9
CCCNC(=O)CCc1c(C)nc2nc(-c3cc(OC)cc(OC)c3)nn2c1C	none
O=C(Nc1ccccc1F)c1ccc(CN2CCN(c3ccccc3)CC2)cc1	m5-HT2A agonist 20 | OPRM1 ag 0.8 | m5-HT2A ag conf 95
O=Cc1ccc(OC(=O)c2cccnc2)cc1	m5-HT2A agonist 15 | OPRM1 ag inactive | m5-HT2A ag conf inactive
CCOc1ccc(CCNC(=O)CSc2nnnn2C)cc1OCC	none
O=C(Nc1ccc(S(=O)(=O)Nc2ncccn2)cc1)c1cccc(S(=O)(=O)N2CCCC2)c1	none
COc1ccccc1N(C)S(=O)(=O)c1ccc(C(=O)OCC(=O)N2CCC2)cc1	none
O=C(NCc1ccc(Cl)cc1)N1CCN(Cc2ccccc2)CC1	m5-HT2A agonist 35 | OPRM1 ag inactive | m5-HT2A ag conf inactive
O=C(CN1CCN(Cc2ccccc2F)C1=O)NCCc1ccc(Cl)cc1	m5-HT2A agonist 16 (no result: Hep lipid drop) | OPRM1 ag inactive | m5-HT2A ag conf inactive
Cc1c(O)c2c3c(cccc3c1O)C(=O)N(c1ccccc1)C2=O	none (no result: NTR1 ag)
O=C(C[C@H]1C/C=C\CCC(=O)OC[C@H]2CCCN2C1=O)NCCO	m5-HT2A agonist 20 (no result: Hep lipid drop) | OPRM1 ag inactive | m5-HT2A ag conf inactive
Cc1ccc(S(=O)(=O)N2CCC(C(=O)N3CCC3)CC2)cc1	m5-HT2A agonist 16.6 | OPRM1 ag inactive | m5-HT2A ag conf inactive
COc1cc(OC)c(N2CC(C(=O)NCCC3=CCCCC3)CC2=O)cc1Cl (stereo unspecified)	none (no result: Hep lipid drop)
